Experimental data from ChEMBL document CHEMBL1134562, “Fluorosulfonyl- and bis-(beta-chloroethyl)amino-phenylamino functionalized pyrazolo[4,3-e]1,2,4-triazolo[1,5-c]pyrimidine derivatives: irreversible antagonists at the human A3 adenosine receptor and molecular modeling studies” (J Med Chem, 2001).

Key:
[1] = molecular target: T1, Adenosine receptor A3 (Homo sapiens) (UniProt P0DMS8); assay: Irreversible inhibition of […]-AB-MECA binding to human adenosine A3 receptor at 100 nM
T1 sequence (whole entry): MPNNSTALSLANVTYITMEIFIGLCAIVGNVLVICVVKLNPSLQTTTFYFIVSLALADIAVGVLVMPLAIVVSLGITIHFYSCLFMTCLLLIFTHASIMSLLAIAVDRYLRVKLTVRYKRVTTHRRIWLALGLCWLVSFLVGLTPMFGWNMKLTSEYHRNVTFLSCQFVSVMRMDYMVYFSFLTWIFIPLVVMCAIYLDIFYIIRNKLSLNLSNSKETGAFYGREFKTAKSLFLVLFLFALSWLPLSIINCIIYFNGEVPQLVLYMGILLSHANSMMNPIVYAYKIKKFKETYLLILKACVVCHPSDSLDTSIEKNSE
Summary of the method: (§1)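 Membranes from CHO cells stably expressing human A3 receptor, preincubated 1 h at room temperature with compound (DMSO ≤1%), then washed 9 times by centrifugation/resuspension in 50 mM Tris, 10 mM Mg2+, 1 mM EDTA pH 7.4 with 0.02% CHAPS; adenosine deaminase 3 units/mL throughout.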

[2] = molecular target: T1, Adenosine receptor A3 (Homo sapiens); assay: Irreversible inhibition of […]-AB-MECA binding to human adenosine A3 receptor at 10 nM; summary of the method: as §1
[3] = molecular target: T1, Adenosine receptor A3 (Homo sapiens); assay: Irreversible inhibition of […]-AB-MECA binding to human adenosine A3 receptor at 1 nM; summary of the method: as §1

Which results are given for CCCCn1cc2c(nc(NC(=O)Nc3ccc(N(CCCl)CCCl)cc3)n3nc(-c4ccco4)nc23)n1?
inhibition [1]: 9%; inhibition [2]: 7%; inhibition [3]: 0%

With CCn1cc2c(nc(NC(=O)Nc3ccc(S(=O)(=O)F)cc3)n3nc(-c4ccco4)nc23)n1 as the compound, how does the inhibition [1] read?
The inhibition was 65%.

What about the inhibition [2] of the same compound?
Its inhibition is 30%.

What about the inhibition [3] of the same compound?
Its inhibition is 4.1%.

CCn1cc2c(nc(NC(=O)Nc3ccc(N(CCCl)CCCl)cc3)n3nc(-c4ccco4)nc23)n1 was tested. Which inhibition [1] did it give?
The inhibition was 18%.

And the inhibition [2]?
Its inhibition is 0%.

What about the inhibition [3] of the same compound?
The inhibition was 0%.

Cn1cc2c(nc(NC(=O)Nc3ccc(N(CCCl)CCCl)cc3)n3nc(-c4ccco4)nc23)n1 was tested. Which inhibition [1] did it give?
Its inhibition is 22%.

And the inhibition [2]?
Its inhibition is 11%.

What about the inhibition [3] of the same compound?
Its inhibition is 0%.

What does the source list for CCCn1cc2c(nc(NC(=O)Nc3ccc(S(=O)(=O)F)cc3)n3nc(-c4ccco4)nc23)n1?
inhibition [1]: 79%; inhibition [2]: 70%; inhibition [3]: 47%

For CCCn1cc2c(nc(NC(=O)Nc3ccc(N(CCCl)CCCl)cc3)n3nc(-c4ccco4)nc23)n1, which inhibition [1] is on record?
The inhibition was 16%.

What about the inhibition [2] of the same compound?
Its inhibition is 11%.

What about the inhibition [3] of the same compound?
The inhibition was 7.8%.

Which results are given for CCCCn1cc2c(nc(NC(=O)Nc3ccc(S(=O)(=O)F)cc3)n3nc(-c4ccco4)nc23)n1?
inhibition [1]: 73%; inhibition [2]: 40%; inhibition [3]: 31%
